These results are taken from ChEMBL document CHEMBL1649536, “First report of plasmid-mediated quinolone resistance determinant qnrS1 in an Escherichia coli strain of animal origin in Italy” (2009).

≈ marks a conversion by molar mass, not a printed value.

Assay type in all cases: functional
Assay [1] concerns Escherichia coli. The assay is described as follows: Antibacterial activity against quinolone-resistant Escherichia coli TOP10-3963 transformant harboring qnrS1 gene by Etest method. An outline of the steps: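 The transformant was made by extracting plasmid DNA from strain 3963 and transforming competent E. coli TOP10. Transformants were selected on LB agar containing 0.06 μg/ml ciprofloxacin and carried both qnrS1 and blaTEM-1.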

Assay [2] deals with Escherichia coli. The assay is described as follows: Antibacterial activity against Escherichia coli TOP10 by Etest method.
Assay [3] deals with Escherichia coli. The assay is described as follows: Antibacterial activity against Escherichia coli 3963 by Etest method. An outline of the steps:
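Strain 3963 is an E. coli poultry isolate of phylogenetic group D and multilocus sequence type 398. It was picked from 73 poultry isolates with ciprofloxacin MICs of ≥0.125 μg/ml. Resistance categories were assigned by published interpretive criteria.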

As to `CC1(C)S[C@@H]2[C@H](NC(=O)[C@H](N)c3ccccc3)C(=O)N2[C@H]1C(=O)O` [AMPICILLIN], the MIC was at least 256 µg/mL in assay [1], 6 µg/mL (≈ 17.2 µM) in assay [2] and at least 256 µg/mL in assay [3].

Consider `CO/N=C(\C(=O)N[C@@H]1C(=O)N2C(C(=O)O)=C(COC(C)=O)CS[C@H]12)c1csc(N)n1` [CEFOTAXIME], for which the MIC in assay [1] is 0.064 µg/mL (≈ 0.141 µM); in assay [2] it was 0.064 µg/mL (≈ 0.141 µM); in assay [3], 0.047 µg/mL (≈ 0.103 µM).

As to `CO/N=C(\C(=O)N[C@@H]1C(=O)N2C(C(=O)O)=C(CSc3nc(=O)c(O)nn3C)CS[C@H]12)c1csc(N)n1` [CEFTRIAXONE], the MIC in assay [1] stood at 0.094 µg/mL (≈ 0.169 µM); in assay [2] it was 0.064 µg/mL (≈ 0.115 µM); in assay [3], 0.032 µg/mL (≈ 0.0577 µM).

In the case of `O=C(O)c1cn(C2CC2)c2cc(N3CCNCC3)c(F)cc2c1=O` [CIPROFLOXACIN], the MIC in assay [3] is 0.38 µg/mL (≈ 1.15 µM).

For `CCN1CCN(c2cc3c(cc2F)c(=O)c(C(=O)O)cn3C2CC2)CC1` [ENROFLOXACIN], the MIC in assay [1] turned out to be 0.5 µg/mL (≈ 1.39 µM); in assay [2], 0.08 µg/mL (≈ 0.223 µM); in assay [3], 2 µg/mL (≈ 5.56 µM).

Take `C[C@H]1COc2c(N3CCN(C)CC3)c(F)cc3c(=O)c(C(=O)O)cn1c23.C[C@H]1COc2c(N3CCN(C)CC3)c(F)cc3c(=O)c(C(=O)O)cn1c23.O` [LEVOFLOXACIN]: the MIC came to 0.25 µg/mL in assay [1] and 0.006 µg/mL in assay [2].

In the case of `CCn1cc(C(=O)O)c(=O)c2ccc(C)nc21` [NALIDIXIC ACID], the minimum inhibitory concentration (MIC) in assay [1] was found to be 6 µg/mL (≈ 25.8 µM); in assay [2], 2 µg/mL (≈ 8.61 µM); in assay [3], 16 µg/mL (≈ 68.9 µM).

In general, MIC refers to the lowest concentration that inhibits growth of the organism.
